From ChEMBL document CHEMBL1124084, “Studies on scavengers of active oxygen species. 1. Synthesis and biological activity of 2-O-alkylascorbic acids” (J Med Chem, 1988)
One block for each compound: values may come before it. Activity calls are given as the source filed them. The rule behind the calls is not given here.

Experiments:
Rattus norvegicus [1] = assay: Effect of AOS scavenger on ventricular tachycardia (VT), arrhythmias induced by ischemia-reperfusion in anesthetized rat, frequency, times at 10 mg/kg; format: functional, Cardiac ventricle
Rattus norvegicus [2] = assay: Effect of AOS scavenger on ventricular fibrillation (VF),arrhythmias induced by ischemia-reperfusion in anesthetized rat, duration at 10 mg/kg; format: functional, Cardiac ventricle
Rattus norvegicus [3] = assay: Effect of AOS scavenger on ventricular tachycardia (VT),arrhythmias induced by ischemia-reperfusion in anesthetized rat, incidence at 10 mg/kg; 8/8; format: functional, Cardiac ventricle
Rattus norvegicus [4] = assay: Effect of AOS scavenger on premeture ventricular complexes PVCs, arrhythmias induced by ischemia-reperfusion in anesthetized rat, duration at 10 mg/kg; format: functional, Cardiac ventricle
Rattus norvegicus [5] = assay: Effect of AOS scavenger on ventricular fibrillation (VF),arrhythmias induced by ischemia-reperfusion in anesthetized rat; incidence at 10 mg/kg 7/8; format: functional, Cardiac ventricle
Rattus norvegicus [6] = assay: Effect of AOS scavenger on ventricular tachycardia (VT),arrhythmias induced by ischemia-reperfusion in anesthetized rat duration at 10 mg/kg; format: functional, Cardiac ventricle
[7] = Reducing activity determined by the use of stable radical alpha,alpha-di-phenyl-beta-picrylhydrazyl (DPPH); set-up: concentration or dose not given beside the values
Rattus norvegicus [8] = assay: Effect of AOS scavenger on ventricular fibrillation (VF), arrhythmias induced by ischemia-reperfusion in anesthetized rat, frequency, times at 10 mg/kg; format: functional, Cardiac ventricle
Rattus norvegicus [9] = species: Rattus norvegicus; assay: Antilipid peroxidation was determined; No effect; format: functional
Summary of the method: (§1)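 Rat brain lipid peroxidation: brains from male SD rats (12 weeks old), exsanguinated under pentobarbital anaesthesia, homogenized to 5% in phosphate buffer pH 7.4. Homogenate incubated with test drug at 37 °C for 1 h. Lipid peroxide quantified by the thiobarbituric acid method.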

Rattus norvegicus [10] = species: Rattus norvegicus; assay: Inhibition of lipid peroxidation was determined with rat brain tissue homogenates; format: functional
Summary of the method: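 Brains excised from male SD rats (12 weeks), exsanguinated under pentobarbital anesthesia; 5% homogenate in phosphate buffer pH 7.4 incubated with test drug 1 h at 37 °C; lipid peroxide quantified by thiobarbituric acid method.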

Rattus norvegicus [11] = assay: Effect of AOS scavenger on ventricular tachycardia (VT),arrhythmias induced by ischemia-reperfusion in anesthetized rat, duration at 10 mg/kg; format: functional, Cardiac ventricle
Rattus norvegicus [12] = assay: Effect of AOS scavenger on ventricular fibrillation (VF),arrhythmias induced by ischemia-reperfusion in anesthetized rat, frequency at 10 mg/kg
Rattus norvegicus [13] = assay: Effect of AOS scavenger on ventricular fibrillation (VF),arrhythmias induced by ischemia-reperfusion in anesthetized rat, incidence at 10 mg/kg; 4/7; format: functional, Cardiac ventricle
Rattus norvegicus [14] = assay: Effect of AOS scavenger on ventricular fibrillation (VF),arrhythmias induced by ischemia-reperfusion in anesthetized rat, duration at 10 mg/kg
Rattus norvegicus [15] = species: Rattus norvegicus; assay: Antilipid peroxidation was determined; format: functional; summary of the method: as §1
Rattus norvegicus [16] = assay: Effect of AOS scavenger on ventricular tachycardia (VT),arrhythmias induced by ischemia-reperfusion in anesthetized rat, frequency, times at 10 mg/kg; format: functional, Cardiac ventricle
Rattus norvegicus [17] = assay: Effect of AOS scavenger on ventricular tachycardia (VT),arrhythmias induced by ischemia-reperfusion in anesthetized rat, incidence at 10 mg/kg; 6/7; format: functional, Cardiac ventricle
Rattus norvegicus [18] = species: Rattus norvegicus; assay: Antilipid peroxidation was measured at 10e-5 M concentration.; format: functional; summary of the method: as §1
Rattus norvegicus [19] = assay: Effect of AOS scavenger on ventricular tachycardia (VT),arrhythmias induced by ischemia-reperfusion in anesthetized rat, incidence at 10 mg/kg
Rattus norvegicus [20] = assay: Effect of AOS scavenger on ventricular fibrillation (VF),arrhythmias induced by ischemia-reperfusion in anesthetized rat, incidence at 10 mg/kg; 3/6; format: functional, Cardiac ventricle
Rattus norvegicus [21] = assay: Effect of AOS scavenger on ventricular tachycardia (VT), arrhythmias induced by ischemia-reperfusion in anesthetized rat at requency, times 10 mg/kg; format: functional, Cardiac ventricle
Rattus norvegicus [22] = assay: Effect of AOS scavenger on ventricular fibrillation (VF),arrhythmias induced by ischemia-reperfusion in anesthetized rat, incidence at 10 mg/kg; 2/7; format: functional, Cardiac ventricle

SMILES: O=C1C(OCc2ccccc2)=C(O)OC1C(O)CO (configuration not stated)
Frequency (Rattus norvegicus [1]): 3.9
Duration (Rattus norvegicus [2]): 79.9 s
Incidence (Rattus norvegicus [3]): 8 N
PVCs (Rattus norvegicus [4]): 26.9 PVCs/min
Incidence (Rattus norvegicus [5]): 7 N
Duration (Rattus norvegicus [6]): <4.9 s
Reducing activity [7]: 93%
Frequency (Rattus norvegicus [8]): 2.5
Antilipid peroxidation (Rattus norvegicus [9]): inactive

IC50 (Rattus norvegicus [10]): 5.6 µM
SMILES: CCCCCCCCCCCCCCCOC1=C(O)OC(C(O)CO)C1=O (configuration not stated)
Duration (Rattus norvegicus [11]): 11.9 s
Frequency (Rattus norvegicus [12]): <0.9
Incidence (Rattus norvegicus [13]): 4 N
Duration (Rattus norvegicus [14]): <3 s
Antilipid peroxidation (Rattus norvegicus [15]): 67.4%
Frequency (Rattus norvegicus [16]): 5
Incidence (Rattus norvegicus [17]): 6 N
Activity (Rattus norvegicus [4]): <4.3 min
Reducing activity [7]: 95.4%

SMILES: CCCCCCCCCCCCCCCCCCOC1=C(O)C(=O)OC1C(O)CO (configuration not stated)
Duration (Rattus norvegicus [11]): <4 s
Antilipid peroxidation (Rattus norvegicus [18]): 34.5%
Frequency (Rattus norvegicus [1]): 2.3
Duration (Rattus norvegicus [2]): <1.9 s
Incidence (Rattus norvegicus [19]): 4 N
Incidence (Rattus norvegicus [20]): 3 N
PVCs (Rattus norvegicus [4]): 3.9
Reducing activity [7]: 94.5%
Frequency (Rattus norvegicus [8]): <0.8

IC50 (Rattus norvegicus [10]): 7.4 µM
SMILES: CCCCCCCCCCCCCCOC1=C(O)OC(C(O)CO)C1=O (configuration not stated)
Duration (Rattus norvegicus [11]): 12.9 s
Duration (Rattus norvegicus [2]): 10.1 s
Frequency (Rattus norvegicus [21]): <2.6
Antilipid peroxidation (Rattus norvegicus [15]): 54.8%
Activity (Rattus norvegicus [4]): <3.5 min
Incidence (Rattus norvegicus [22]): 2 N
Reducing activity [7]: 95.4%
Frequency (Rattus norvegicus [8]): <0.6
